The whole screen tested about 300,000 compounds, of which about 4,400 (1.5%) were called active. This is one part of a sample in which actives are shown more often than they occur. Values without a mark were called inactive.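 The calls were made as follows: active = mean inhibition across valid replicates above about 55% (limit read from the data); inconclusive = mean below that limit but half or more replicates reach it; inactive = mean below it, under half of replicates reach it.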
Assay: Trypanosoma cruzi replication blockers in host cells – luminescence, NIH3T3 host cells, primary screen (AID 1885);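 also: signal also drops with host cell toxicity which is not excluded here; 0% = plate median of DMSO wells and 100% = zero luminescence signal; higher percent means less beta-gal luminescence so fewer parasites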
Conditions: T. cruzi beta-gal in NIH3T3, luminescence, 90 h; hits give high values; concentration not given here
Method in brief: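 System: mouse NIH/3T3 fibroblasts infected with β-gal-expressing T. cruzi Tulahuen C4 / Input: NIH/3T3 cells, 5,000 per well / Buffer or medium: Low-serum DMEM with 2% FBS / Probe or stimulus: 5000 reporter trypomastigotes per well / Schedule: ≥90 h infection period, 3 h prior cell attachment / Measured by: GalScreen luminescence, 60 min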

| SMILES | inhibition |
| --- | --- |
| Cc1nnc(SCC(=O)N/N=C/c2cn(-c3ccccc3)nc2-c2ccc(F)cc2)n1-c1ccccc1 | -11.7% |
| CNC(=O)c1ccc(NC(=O)c2cccc(C(F)(F)F)c2)cc1 | -8.58% |
| O=C(Cn1cnc2cc([N+](=O)[O-])ccc2c1=O)NC(=O)NCc1ccccc1 | 62.3% (active) |
| Cc1ccc(OCCNC(=O)CNC(=O)c2ccc(C)c(C)c2)cc1 | -2.75% |
| N#Cc1ccccc1NC(=O)COc1c(Br)cc(Br)c2cccnc12 | -12.8% |
| Cc1ccc(NC(=O)CSCC(=O)Nc2sccc2C#N)cc1 | -1.58% |
| Cc1cccc2cc(CN(Cc3cccs3)C(=S)NCc3ccco3)c(=O)[nH]c12 | 18.3% |
| O=C1C=C(c2ccc(Cl)cc2)C(=O)N1Nc1ccccc1 | 44.2% |
| CC(C)c1csc(CN2CCC(CO)(Cc3ccccc3)CC2)n1 | 67.1% (active) |
| O=c1cnnc(Nc2ccccc2F)[nH]1 | -1.79% |
| Cc1cccc(NC(=O)Nc2nnc(-c3ccccc3)o2)c1 | -4.53% |
| Oc1ccc(/C=N/NC2=NCCCCC2)c(O)c1 | -40.4% |
| CCOc1ccc(N(C)Cc2cc(=O)oc3ccc(OC)cc23)cc1 | 79.2% (active) |
| Cc1nc([N+](=O)[O-])nn1C12CC3CC(CC(Br)(C3)C1)C2 | 59.3% (active) |
| S=C(NCCc1ccccc1)N1CCn2cccc2C1c1ccncc1 (stereo not drawn) | 23.4% |
| O=C(Nc1cccc(NC(=O)c2ccco2)c1)c1cnccn1 | 21.9% |
| N#CCN(C(=O)COC(=O)C1CC2CCCC(C1)C2=O)c1ccccc1 (stereo not drawn) | -10.6% |
| Cc1cc(-c2ccccc2)n2nc(C)c(-c3ccccc3)c2n1 | 32.1% |
| Cc1nc(/N=C(\N)NC(=O)NC2CCCCC2)nc2ccccc12 | 10.4% |
| CC1(C)CC(=O)c2c(n(S(=O)(=O)c3ccccc3)c3ccc(NS(=O)(=O)c4ccccc4)cc23)C1 | 63.5% (active) |

| SMILES | inhibition |
| --- | --- |
| Brc1ccc(-c2csc(N/N=C/c3cccnc3)n2)cc1 | 69.8% (active) |
| O=C(Cc1ccc(F)cc1)NC1CCCC1 | -10.7% |
| CCOc1ccc(NC(=O)COc2ccc(C(=O)N3CCC(C(N)=O)CC3)cc2OC)cc1 | -10.5% |
| CS(=O)(=O)N1CCN(C(=O)CSc2ccccc2)CC1 | -1.63% |
| Cc1ccc(N=C2SCCCN2C(=O)c2cccc(N3C(=O)CCC3=O)c2)cc1Cl | 35.8% |
| COc1ccccc1CC(NC(C)=O)C(=O)NC1CCN(C(=O)Nc2ccccc2Cl)CC1 (stereo not drawn) | -13.9% |
| COc1cc2c(cc1OC)C(C(=O)NCc1ccco1)C1c3ccccc3CCN1C2=O (stereo not drawn) | 7.27% |
| Cc1ccc(C)c(N2CCN(C(=O)CCCCn3c(=O)[nH]c4ccccc4c3=O)CC2)c1 | 4.26% |
| O=C(Nc1ccc(C(=O)O)cc1)/C(=C\c1ccccc1)NC(=O)c1ccc(Br)cc1 | -8.09% |
| COc1ccccc1NC(=O)CN(c1ccccc1OC)S(=O)(=O)c1ccccc1 | 2.04% |
| COc1ccc(OC)c(C(c2nnnn2C(C)(C)C)N2CCc3ccccc3C2)c1 (stereo not drawn) | 63.1% (active) |
| O=C(NCc1ccncc1)NC12CC3CC(CC(C3)C1)C2 | -15.8% |
| Nc1nc(Sc2ncccc2[N+](=O)[O-])n[nH]1 | -19.9% |
| O=C(CSc1ccccn1)N1CCN(S(=O)(=O)c2ccc(Cl)cc2)CC1 | -3.29% |
| O=C1CN(C(=O)c2cc(F)cc(F)c2)c2ccccc2N1 | -7.57% |
| COC(=O)[C@]1(C)N[C@H](c2ccc(-c3ccc(Cl)c(Cl)c3)cc2)[C@@H]2C(=O)N(C)C(=O)[C@@H]21 | -12.4% |
| CCOC(=O)c1ccc(NC(=O)c2ccc(NC(=O)C3CCCO3)cc2)cc1 (stereo not drawn) | 3.02% |
| CC(C)(C)SCCNC(=O)c1cccc([N+](=O)[O-])c1 | -5.13% |
| O=C(NC(=S)N1CCCCC1c1cccnc1)c1ccccc1 (stereo not drawn) | 46.1% |
| Cc1ccc(C(=O)OC(C)CN2CCOCC2)cc1 (stereo not drawn) | -11.2% |

| SMILES | inhibition |
| --- | --- |
| CSc1ccc(/C=C2\NC(=O)NC2=O)cc1 | -13.1% |
| O=C(O)c1ccn(COc2ccc(Br)cc2)n1 | -13.4% |
| O=C(COc1ccc2ccc(=O)oc2c1)NCC(O)c1ccccc1 (stereo not drawn) | -12.4% |
| CCN(CC(=O)Nc1cc(Cl)ccc1C)C(=O)CN1C(=O)NC2(CCCC2)C1=O | 2.7% |
| O=C(NC1CCCC1)C1CC(=O)N(c2ccc(F)cc2)C1 (stereo not drawn) | 5.96% |
| O=C(/C=C/Sc1ncn[nH]1)c1ccc(Cl)cc1 | 56.1% (active) |
| O=C(NCCCN1CCOCC1)c1ccc(N2CCCC2)c([N+](=O)[O-])c1 | 8.18% |
| O=C(NCC1CCN(Cc2ccccc2Cl)CC1)Nc1cccc(Cl)c1 | 49.4% |
| CC(=O)c1ccc(S(=O)(=O)N2CCN(C(=O)/C=C/c3ccc4ccccc4n3)CC2)cc1 | 20.6% |
| O=C(C1=C[C@H](C2CC2)C[C@H](OCc2ccc(CO)cc2)O1)N1CCN(Cc2ccccc2)CC1 | 59.7% (active) |
| COc1ccc(S(=O)(=O)N2CCCCC2)cc1NC(=O)C1CC(=O)N(c2ccc3c(c2)OCCO3)C1 (stereo not drawn) | -2.94% |
| COc1ccc(-c2cc(C(F)(F)F)nc(S(C)(=O)=O)n2)cc1OC | 60.3% (active) |
| COc1ccc(C(=O)/C=C/c2ccc(-c3ccccc3)cc2)cc1CSCC(=O)O | -21% |
| O=C(NCC(c1cccs1)N1CCOCC1)c1cc(Cl)ccc1[N+](=O)[O-] (stereo not drawn) | -4.39% |
| COc1ccc(OCc2cc(C(=O)NCC3(C)COC3)no2)c(Cl)c1 | -0.702% |
| CC(=O)c1ccc(S(=O)(=O)N2CCN(c3nc4c(C)c(C)ccc4cc3C#N)CC2)cc1 | 63.6% (active) |
| CN(C)CCN(C(=O)CN1C(=O)c2ccccc2C1=O)c1nc2cc3c(cc2s1)OCCO3 | 66.3% (active) |
| O=C(CSc1cccc2cccnc12)N/N=C/c1cccnc1 | 64.7% (active) |
